Results of several laboratories.
Each line is one published result; the experiments were not run side by side.
Matrix: plasma

| Structure (SMILES) | species | route | dose | setting | Tmax [min] |
| --- | --- | --- | --- | --- | --- |
| CC1(CN)CCN(c2cnc3c(Sc4ccncc4Cl)n[nH]c3n2)CC1 | male Sprague-Dawley rat | oral | 10 mg/kg | – | 4.98 |
| O=C(C=Cc1ccccc1)Nc1cc(-c2ccnc(N3CCC(O)CC3)c2)ccn1 | female Sprague-Dawley rat | oral | 50 mg/kg | – | 30 |
| O=C1CC[C@H](N2Cc3cc(N4CCN(CC5CCN(c6ccc([C@@H]7c8ccc(O)cc8CC[C@@H]7c7ccccc7)cc6)CC5)CC4)ccc3C2=O)C(=O)N1 | male Sprague-Dawley rat | oral | 20 mg/kg | fasted | 200 |
| CC(=Nc1ccc(N=Cc2cnccn2)cc1)N(C)C | male Sprague-Dawley rat | oral | 200 mg/kg | single dose | ≤ 5 |
| CN1Cc2c(N)cccc2C(=O)N1C1CCC(=O)NC1=O (centres unmarked) | male Sprague-Dawley rat | oral | 3 mg/kg | – | ~18 |
| O=c1cc(-c2ccc(O)c(O)c2)oc2cc(O)cc(O)c12 | male Sprague-Dawley rat | oral | 30 mg/kg | – | 30 |
| N#C[C@@]12C[C@@H]1[C@@H](n1cnc3c(N[C@@H](C4CCC4)C4CC4)nc(I)nc31)[C@H](O)[C@@H]2O | male Wistar rat | oral | 3 mg/kg | – | 120 |
| CC(=O)CC(=O)C1CC(C)C(=O)C1=O (centres unmarked) | male Sprague-Dawley rat | intravenous | 20 mg/kg | – | 6.6 |
| Nc1ccc(/C=C/C(=O)NCc2cc3cc(-c4ccc(C(=O)N5CCC(F)(F)CC5)cc4)cc(-c4ccc(F)cc4)c3o2)cn1 | rat | oral | 3 mg/kg | – | 240 |
| C[C@H]1[C@@H](O)O[C@@H]2O[C@@]3(C)CC[C@H]4[C@H](C)CC[C@@H]1[C@@]24OO3 | Sprague-Dawley rat | oral | 10 mg/kg | – | 27 |
| Cc1c(C(=O)O)ccc2c3n(nc12)[C@@H]1[C@H](C3)N(CC2CC2)[C@@]2(C(=O)Nc3cc(Cl)ccc32)[C@H]1c1cccc(Cl)c1F | male rat | oral | 2 mg/kg | – | 78 |
